# Rows were chosen to be rich in hits. Some 1.4% of all compounds tested hit in one or more screens of this group.
# Efflux pump mplx = inhibitors of Candida efflux pumps in yeast, primary screen, S. cerevisiae, Nile Red, multiplex | inhibition, % at 10 µM | 330,000 compounds, 0.44% hits | S. cerevisiae Candida pump triplex;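 active = plate passing quality check with inhibition over a set limit, or well fluorescence over plate mean plus 4 SD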;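 note: Nile Red retained in pooled yeast measured as flow cytometry median fluorescence; 0% = buffer negative control and 100% = Enniatin B positive control; higher means more Nile Red kept so more efflux inhibition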
# IDE act = human IDE activators in live cells, primary screen, fluorescence polarization, HEK cells, FAbeta-B substrate; FAbeta-B cleavage; 0% vehicle, 100% cell-free pure enzyme wells; activation, % at 5.96 µM; 340,000 compounds, 0.073% hits; AID 493087, 2011;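 active = activation above the mean of all tested compounds plus 3 SD, set per screening campaign, cut at about 17% in these data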
# CR mimetic SO = reduction of superoxide in aged yeast, primary screen, HTS | S. cerevisiae aged cells, superoxide DHE fluorescence; stronger effect = lower value | superoxide response (% of plate mean), % at 10 µM | 330,000 compounds, 0.18% hits | AID 2690, 2010;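 active = superoxide response under a set limit, about three screen SD below normal, cut at about 65% in these data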;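 note: yeast aged for seven days with compound at 30 °C before DHE staining; 100% = average MFI of all compound-treated wells on the plate with controls excluded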
# IDE inh = human IDE inhibitors in live cells, primary screen, fluorescence polarization, HEK cells, FAbetaB substrate | inhibition, % at 5.59 µM | Insulin-degrading enzyme (Homo sapiens), P14735 | 320,000 compounds, 0.41% hits | AID 434962, 2010 | FAbetaB cleavage;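 active = percent inhibition above the average of all tested compounds plus 3 SD, set per screening campaign, cut at about 16% in these data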;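 note: IDE supplied by intact live HEK cells; FP after avidin binding of uncleaved biotin substrate so inhibition keeps polarization high; 0% = DMSO wells and 100% = 60 µM reference IDE inhibitor Ii1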
# HDAC3 inhib = HDAC3 deacetylase inhibitors, primary screen, biochemical, fluorescence, cell-free homogeneous. Histone deacetylase 3 (Homo sapiens), O15379. recombinant HDAC3, fluorogenic peptide/trypsin coupled. inhibition, % at 8.3 µM. 320,000 compounds, 0.15% hits. AID 2718, 2010; in the data active = inhibition above about 26%, passing the limit was not always enough
# Tb MetRS inh = T. brucei MetRS inhibitors, primary screen, biochemical, luminescence; methionyl-tRNA synthetase (Trypanosoma brucei brucei); purified T. brucei MetRS, ATP depletion, Kinase-Glo luminescence; inhibition, % at 11.9 µM; 360,000 compounds, 0.4% hits; AID 624268, 2012;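 active = inhibition above a per-plate cutoff of the control wells' mean inhibition plus 3 SD, cut at about 5.5% in these data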;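 note: 0% = DMSO wells median and 100% = median of wells with control inhibitor compound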
#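 Test system: purified T. brucei MetRS enzyme. Also added: ATP, methionine and E. coli bulk tRNA substrates. Compound: 11.9 µM single point. Schedule: 15 min enzyme-compound preincubation, 2 h reaction, 10 min detection, 25 °C. Signal: luciferase luminescence of residual ATP, Kinase-Glo. Evaluation: percent inhibition versus plate control medians. Controls: DMSO wells, low control.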
# Superoxide pick = superoxide lowering in aged yeast cells, confirmation, cherry picked compounds; shares compounds with CR mimetic SO; S. cerevisiae aging, superoxide DHE fluorescence; stronger effect = lower value; superoxide response (% of plate), % at 10 µM; 850 compounds, 1% hits;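 active = superoxide signal below 65% of the plate average of sample wells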;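 note: cells aged with compound for 7 days at 30 degrees C before staining; 100% equals mean DHE fluorescence of all compound wells on the plate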
# DHE fluor count = DHE quenching or ROS scavenging interference in aged yeast, artefact control for yeast caloric restriction mimetic project, S. cerevisiae BY4741, flow cytometry | fluorescence response, % at 10 µM | DHE fluorescence; stronger effect = lower value | shares compounds with CR mimetic SO | 850 tested, under 10 active;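 active = fluorescence response below 15%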;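 note: percent of the mean fluorescence averaged over all compound wells on the plate; lower means stronger quenching of DHE signal or ROS scavenging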
# * marks the source's active call; other numbers are inactive results; ? = inconclusive; nt = not tested or not shown.
SMILES,Efflux pump mplx,IDE act,CR mimetic SO,IDE inh,HDAC3 inhib,Tb MetRS inh,Superoxide pick,DHE fluor count
NC(=NCCc1ccccc1)NS(=O)(=O)c1ccccc1,0,-2,87,2,0,1,nt,nt
Cc1occc1-c1nnc(-c2cc([N+](=O)[O-])cc([N+](=O)[O-])c2)o1,0,nt,97,-6,-1,-1,nt,nt
Cc1ccc(/C=N/n2c(-c3cccnc3)n[nH]c2=S)s1,0,2,90,-5,?,0,nt,nt
Cc1ccccc1NC(=O)COC(=O)c1cc(S(=O)(=O)N2CCOCC2)ccc1C,0,3,102,-2,-1,0,nt,nt
COc1ccc2c(c1)c1nnc(SC)nc1n2C,0,7,44*,4,-2,0,67,87
NC(=O)Cn1cc(/C=N\NS(=O)(=O)c2ccc(Cl)cc2)c2ccccc21,-2,24*,102,-9,1,0,nt,nt
C=C(c1ccccc1O)n1ccnc1,0,1,88,0,3,-1,nt,nt
Cc1nc2ccc(NC(=O)Cc3ccc(Br)cc3)cc2s1,0,-1,98,7,6,0,nt,nt
CC(=O)Nc1ccc2c(=O)n(-c3ccccc3)sc2c1,nt,nt,nt,nt,nt,0,nt,nt
CCCCn1nc(NC(=O)c2cccs2)c2cc3ccccc3nc21,0,1,65*,7,16,1,99,92
CC1(C)CC(N2CN(C3CCCCC3)CC2=O)CC(C)(C)N1,0,3,61*,-2,2,-1,118,110
CSCCC(NC(=O)c1ccccc1Br)C(=O)NCc1ccc(F)cc1 (stereo unspecified),1,3,23*,-2,-4,-1,88,109
CC(=O)Nc1ccc(NS(=O)(=O)c2ccccc2)cc1,0,3,97,-2,-1,0,104,88
O=C(NCc1cccc(C(F)(F)F)c1)c1c[nH]c(=O)s1,nt,nt,nt,nt,nt,1,nt,nt
Cc1ccc(-c2nnc(Nc3ccccc3)c3ccccc23)cc1S(=O)(=O)NCC1CCCO1 (stereo unspecified),0,-5,85,7,9,-1,98,102
CC1=C(C(=O)OCc2ccccc2)C(c2ccc(Br)cc2)NC(=O)N1CCCC(=O)O (stereo unspecified),0,nt,98,-8,3,nt,nt,nt
COc1ccc(C)cc1S(=O)(=O)Nc1cc(Cl)ccc1Cl,0,3,91,9,-7,-1,92,97
COc1ccccc1C(=O)N1CCN(c2cccc(Cl)c2)CC1,0,7,95,-1,-3,-1,80,97
O=C(CSc1nc2ccccc2n1-c1ccccc1)Nc1ncc(Cl)cc1Cl,0,-4,100,6,7,0,nt,nt
CC1CCN(S(=O)(=O)c2ccc(C(=O)Nc3nnc(-c4ccccn4)o3)cc2)CC1,0,3,94,1,nt,1,96,99
CCOc1ccc(C(=O)N2CCN(c3ccccc3)CC2)cc1,0,nt,97,0,2,-1,96,95
COc1ccc(Cl)cc1C(=O)NCc1cnn(C)c1C,0,-1,65*,7,-3,0,107,100
Cc1cccc(N2CCN(C(=O)CC(NC(=O)c3ccccc3)c3ccccc3)CC2C)c1 (stereo unspecified),2,-5,54*,1,2,0,84,91
COc1ccc(-n2c(C)cc(C(=O)CN3CCC(C)CC3)c2C)cc1,0,7,65*,1,1,0,104,89

# Assay outcomes (PubChem BioAssay)
